Reference: the RNAGym collection of RNA variant scans (doi:10.1126/science.aae0568)
Variants at the floor of the assay were thinned out.

B1: tRNA (parent)
chain: GUUCCGUUGGCGUAAUGGUAACGCGUCUCCCUCCUAAGGAGAAGACUGCGGGUUCGAGUCCCGUACGGAACG

Variants of: B1
Test: yeast fitness relative to wild type (ratio to wild type); higher = fitter; tRNA-Arg(CCU), competitive growth, 37 C, YPD
Outline: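 Amplicons of the tRNA-Arg(CCU) gene were sequenced, 100-nucleotide paired-end, from the start population and from each end population of a pooled yeast competition. The competition, in six parallel replicates, lasted 24 hours in YPD at 37°C. Fitness relative to wild type was calculated from changes in genotype frequencies. Genotypes had to have ≥ 100 starting reads, and estimates < 0.5 were set to 0.5.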

Variant	yeast fitness
U19A C66A	0.607
U19A C66G	0.686
G18C G25C	0.677
G18A U47A	0.824
U19C A20C C31G A65C	≤ 0.5
U19A C27U A43U C55U	≤ 0.5
U19A U28A C60G	≤ 0.5
U19A C31G A70U	0.919
G18C C24A A57C C66U A69C	≤ 0.5
U19A C30G A36G A57U A65U	≤ 0.5
G18C G48A C55A	≤ 0.5
G18C G23A G25C A37G A43C	≤ 0.5
G18C U35G G41C G56A A65G C66U	≤ 0.5
U19C A37U C66G	≤ 0.5
G18C A21G G67A	≤ 0.5
U19C A45C G48C	0.57
G18C U35A A45C G48A	≤ 0.5
G18C G63A	0.535
U19A C29G U54C G58A	≤ 0.5
G18C G48A U53G	≤ 0.5
U19A C49G U59C C60G C62G	≤ 0.5
U19A C30A A45U G50C	0.62
U19A C29G C46A G68C	≤ 0.5
U19A A42G G67U	0.585

Variant	yeast fitness
U19A C24U C29A U54A	≤ 0.5
U19C A20U C61G C66U A69U	≤ 0.5
G18A U35C U47C G50C	≤ 0.5
G18U A45U U59C	0.542
U19A A36U	0.653
G18C C31G A42G G67A	≤ 0.5
G18C C24G A36C G38C G58C	≤ 0.5
U19A C30G G39C U53C C55A	≤ 0.5
U19A A40G C55G	≤ 0.5
U19A C22G	0.919
G18C C22U C34G	0.688
U19C C22G	0.978
U19A C60G A70C	0.502
G18A G25A	0.665
G18U G39A	0.594
G18A C62U U64A	0.517
G18C C33G C49A C55U	0.517
U19A G25A A37U A42G C55U	≤ 0.5
G18C A21G G56A	0.575
G18C C27U C55G A65G G68C	≤ 0.5
G18A G67U	0.75
G18A G67A	0.675
G18A G67C	0.841
G18U U32C A45G A57G	≤ 0.5

Variant	yeast fitness
U19A C24U G38A U54C	≤ 0.5
U19A U26C C30A A43C	≤ 0.5
U19A U26C	0.834
U19A U26A	0.907
G18A G25A C29G C34A G63C	≤ 0.5
G18C C29G A45G C66U	0.613
G18A G25C A70U	0.555
U19C A20C A21U	≤ 0.5
U19A U26C C30A G67U	≤ 0.5
U19C A21G U26G	1.01
G18C C22A C29U A45C A69U	≤ 0.5
G18C G25C U28G A42G U47C C49U A57U	≤ 0.5
U19C A21U A69U	0.691
G18U C30U C49G	≤ 0.5
U19A C27A C31A A57C	0.799
G18C A37U A40U U64C G67A	≤ 0.5
G18A G41C A42C C49U	0.522
G18C U59A	0.631
U19A C22G C34U A42G A43G G51A A70U	≤ 0.5
U19C A20C C33U A69C	≤ 0.5
G18C C49U C62U	≤ 0.5
G18C C33G A36C C46A	≤ 0.5
G18C C24G U35C G50C C55G	≤ 0.5
G18U C31U G63A	0.527

Variant	yeast fitness
G18A G51A A70G	≤ 0.5
U19A G48A	1.05
U19A U26C C49G C66G	≤ 0.5
G18C A37C C49G A70G	≤ 0.5
U19C A45C C61A	≤ 0.5
U19C A20U C27G G52C	≤ 0.5
G18A G41C U54A G63A	≤ 0.5
G18C A20G C30A	≤ 0.5
G18C A20U U53C A69U	≤ 0.5
G18C U19C	0.587
U19A A42U C46G	0.988
U19A G25C C33A A37G C55U	≤ 0.5
G18C C22A U32C A45C C46U A65C	≤ 0.5
G18A G68C	0.662
G18C A45U	0.549
U19A A40C C55A C66A	≤ 0.5
G18C G58A	0.701
G18C G58C	0.635
U19C A37C A45C C46A	0.897
G18A G25C A43U	0.6
G18C U26A U53C	0.549
U19A G41A A42G G58U G63C	≤ 0.5
U19A C22G A45U C49U U64A	≤ 0.5
U19A C27A A45C	0.557

Variant	yeast fitness
G18C G44A C62G	≤ 0.5
U19A G25C C33A A37G G68A	≤ 0.5
G18C A45C G52A A65C	≤ 0.5
U19A G67U	0.974
U19A G67C	0.74
G18C U19G A45C G67A	≤ 0.5
U19C A37C C62A U64C	≤ 0.5
U19C A21C	1.12
U19C A21U	0.846
U19A C22U A37C G38C	0.516
U19A A21G C27U C33U	≤ 0.5
G18A U32G A69G	≤ 0.5
G18A G48A A57C U59C	≤ 0.5
G18A U28C	0.739
U19C C24A G58A	≤ 0.5
U19A C27U C55U	0.572
U19A C27U	1.02
U19A A36G U59A	≤ 0.5
G18C C29U C30U G67A	≤ 0.5
U19A C24G G38A G58C C60U C62U C66U	≤ 0.5
G18A G51C A65G	≤ 0.5
G18C G41C A43C C55U	≤ 0.5
G18A U19A C61U	0.61
G18C A69U	0.695

Variant	yeast fitness
G18C A21C C27U A37U	≤ 0.5
G18A U19A C27U	0.707
U19A G39C A69U	0.574
U19C A45G C62U	0.953
G18C C49G C61G	≤ 0.5
G18C C30U C31G G50A	≤ 0.5
U19A C30G A43C U47C U54C	≤ 0.5
U19A C29G G48A C61A	0.683
U19A A20G G56A	0.956
G18C C27U C61A	≤ 0.5
U19C A20G G67A A69U	≤ 0.5
U19A A43U	1
U19A C31U	0.954
U19A C22G C30G A42G C46G	0.741
G18C G23A G25C A37G A43C C55G G63A G68A	≤ 0.5
G18A G50A	0.853
U19C A20C C31G G67A	≤ 0.5
G18C U47A	0.553
G18C C22A	0.582
G18A G25A C46U U59C G68A	≤ 0.5
G18C C33A U54A C62A	0.577
U19A C24U G38A U54C C55U C66A	≤ 0.5
U19A C22G A70U	0.509
U19C A43G G44C A45C C66U	0.589

Variant	yeast fitness
U19C A37G C49U A69C	0.51
G18C C22U G56C	0.542
G18A U59C A69G	≤ 0.5
U19C A20G G58A	0.709
U19A C24A C31G C62U G68C	0.535
U19A A21G A43C G51C	≤ 0.5
U19A C22U U32C C60G	≤ 0.5
G18A G41C A42G U54A	≤ 0.5
U19C A45U	0.923
G18C U28G A36C G38C	≤ 0.5
U19A G25C C33A A37G G44A	≤ 0.5
G18A U64C	0.66
U19A U35A A36U C55G G56C	≤ 0.5
G18C G51A A69G	≤ 0.5
G18A G25A C31U	0.63
U19C A65U	1.07
G18A C62G G68U	≤ 0.5
G18A C62G G68C	≤ 0.5
G18C A45C A65C	0.598
G18C C27G G48A C66G G67A	≤ 0.5
U19A A70U	1.03
U19A A70C	1.03
U19A C24G C33G C34G	0.528
